Results collected from several papers.
Protocols differ between the studies behind these lines.
Target: Calcium/calmodulin-dependent protein kinase kinase 2 (CAMKK2, Homo sapiens, UniProt Q96RR4)

FC(F)(F)Oc1cccc(-c2cnc3ccc(-c4ccncc4)nn23)c1
activity vs control (enzyme activity, inhibitor, radiometric; 1 µM): 59%

O=C(Nc1ccc(Oc2ccc(F)cc2)cc1)N1CCc2ncccc2[C@H]1c1ccc(F)cc1
remaining binding (cell-free assay, competition with immobilised ligand; 1 µM): 100%

O=C(O)c1ccc2c3c1cccc3c(=O)n1c3ccccc3nc21
remaining signal (cell-free assay; 0.5 µM): 7.88%

Cc1noc([C@H]2C[C@@H](c3ccc(C(F)(F)F)cc3)CN(C(=O)N3CCS(=O)(=O)C3)C2)n1
remaining binding (cell-free assay, competition with immobilised ligand; 1 µM): 100%

Nc1ncnc2occ(-c3ccc(NC(=O)Nc4cc(C(F)(F)F)ccc4F)cc3)c12
remaining signal (cell-free assay, inhibitor; 20 µM): 24%

FC(F)c1nc2ccccc2n1-c1nc(N2CCOCC2)nc(N2CCOCC2)n1
remaining activity (enzyme activity, inhibitor; 10 µM): 87%

O=C(Nc1cnn(-c2csc(C(=O)NC3COC3)c2)c1)Nc1ccccc1Cl
remaining activity (enzyme activity, inhibitor; 5 µM): 91.1%

COc1cc(-c2cn(C3CCc4ccccc4N(CC(F)(F)F)C3=O)nn2)ccc1-n1ccc(C)n1 (centres unmarked)
remaining binding (cell-free assay, competition with immobilised ligand; 1 µM): 100%

Cc1ccc(C(=O)NCc2ccsc2)cc1C#Cc1cn(C(C)C)c2ncnc(N)c12
activity vs control (enzyme activity, inhibitor; 1 µM): 110%

Cc1ccc(NC(=O)c2ccc(C)c(C(F)(F)F)c2)cc1C#Cc1nn(C2CCC(O)CC2)c2ncnc(N)c12 (centres unmarked)
remaining signal (cell-free assay; 10 µM): 55%

COc1cc(Nc2cnc(C#N)c(O[C@H](C)CN(C)C)n2)ncc1-c1cnn(C)c1
remaining activity (enzyme activity, inhibitor, radiometric; 1 µM): 103%

COc1cccc2c(NCc3ccccc3)nc(-n3c(N)nc4ccccc43)nc12
inhibition (target engagement in cells, inhibitor, chemoproteomics; 20 mM): -5.8%

CCC1(CC)NC(=O)c2c(c3ccc(Cl)c(Cl)c3n2C)C1C#N (centres unmarked)
ΔTm (thermal stability, DSF; 10 µM): 0.3 °C

O=C1Nc2ccc(Cl)cc2C1=Cc1cc(Cl)c(O)c(Cl)c1
remaining signal (cell-free assay; 0.5 µM): 51.5%

O=C(CSc1nc2nccnc2c(=O)n1CCc1ccccc1)Nc1nccs1
inhibition (enzyme activity, inhibitor; 10 µM): 5%

Cc1cc(NC(=O)c2cccc3cc(-c4cccc5[nH]nc(N)c45)ccc23)ccc1F
activity vs control (enzyme activity, inhibitor; 0.1 µM): 90%

CC(C)(C)C(=O)c1sc(NC2CCCCC2)nc1N
remaining activity (enzyme activity, inhibitor; 10 µM): 83%

CCc1ccccc1C(=O)Nc1n[nH]c2c(C)c(F)c(C3C(C#N)=C(C)N(C)C(C)=C3C#N)cc12
remaining binding (cell-free assay, competition with immobilised ligand; 1 µM): 95%

Cc1cnc(NC2CCOCC2)nc1-n1cnc(C(=O)NC(CN)c2cc(F)cc(Cl)c2)c1 (centres unmarked)
remaining activity (enzyme activity, inhibitor, radiometric; 1 µM): 81%

CNC(=O)c1cc(Oc2ccc(NC(=O)Nc3ccc(Cl)c(C(F)(F)F)c3)cc2)ccn1
remaining signal (cell-free assay; 0.5 µM): 103%

CS(=O)(=O)c1cc(C2(NC(=O)c3cncc4c3cnn4-c3ccc(F)cc3)CC2)ccn1
remaining binding (cell-free assay, competition with immobilised ligand; 1 µM): 75%

CN1CCC2(CC1)NC(=O)c1c(c3ccc(Cl)c(Cl)c3n1C)C2C#N (racemic)
ΔTm (thermal stability, DSF; 10 µM): 1 °C

CC(C)(C)c1nc2c(s1)c1nc(N)ncc1c1ccc(NS(=O)(=O)c3c(F)cccc3F)c(F)c12
remaining activity (enzyme activity, inhibitor, radiometric; 1 µM): 107%

COc1ccc2c(c1)O[C@H](c1ccc(OC)c(OC)c1)C[C@@H]2NC(=O)C1(c2ccc3c(c2)OC(F)(F)O3)CC1
remaining binding (cell-free assay, competition with immobilised ligand; 1 µM): 100%

COc1cc2nccc(Oc3ccc(NC(=O)Nc4ccc(F)cc4F)c(F)c3)c2cc1OC
ΔTm (thermal stability, DSF; 10 µM): 5 to 10 °C

CC(=O)Nc1c(C(C)=O)c(=O)n(C)c2nc(-c3ccc(Cl)cc3Cl)c(-c3ccc(Cl)cc3)cc12
remaining binding (cell-free assay, competition with immobilised ligand; 1 µM): 100%

Cn1c2c(Cl)c(Cl)ccc2c2cc[nH]c(=O)c21
ΔTm (thermal stability, DSF; 10 µM): 0.6 °C

Cc1c[nH]c2nccc(Oc3c(F)cc(Nc4cc(Cl)nc(N)n4)cc3F)c12
remaining binding (cell-free assay, competition with immobilised ligand; 0.1 µM): 98%

Cn1c(=O)n(-c2ccc(C(C)(C)C#N)cc2)c2c3cc(-c4cnc5ccccc5c4)ccc3ncc21
remaining activity (enzyme activity, inhibitor; 10 µM): 61%
